Assay results reported in ChEMBL document CHEMBL1649406, “Synthesis and anti-mycobacterial activities of triazoloquinolones” (Eur J Med Chem, 2011).
In brackets after ≈: the same amount, converted by molar mass.

What was measured:
[1] = test system: Mycolicibacterium smegmatis; assay: Antimycobacterial activity against Mycobacterium smegmatis MC2 155 after 72 hrs by broth microdilution method; format: functional; conditions: str. MC2 155, 72 h
Method in brief: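 Strains were pre-grown in Middlebrook 7H11 with OADC. The microdilution assay ran in sealed 96-well plates at 37 °C and was read after 72 h for M. smegmatis mc²155 and after 7 days for M. bovis BCG.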

[2] = test system: Klebsiella pneumoniae; assay: Antibacterial activity against Klebsiella pneumoniae after 18 to 24 hrs by broth microdilution method; format: functional
Method in brief: (§1)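 Broth microdilution per CLSI; compounds dissolved in DMSO at 10 mg/mL stock, serially diluted in Mueller Hinton Broth, mixed with equal volume of bacterial inoculum (final […]); incubated 37 °C for 18–24 h; MIC taken as lowest concentration preventing visible growth; duplicate determinations.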

[3] = test system: Pseudomonas aeruginosa; assay: Antibacterial activity against Pseudomonas aeruginosa after 18 to 24 hrs by broth microdilution method; format: functional; method in brief: as §1
[4] = test system: Enterococcus faecalis; assay: Antibacterial activity against Enterococcus faecalis after 18 to 24 hrs by broth microdilution method; format: functional; method in brief: as §1
[5] = test system: Staphylococcus aureus; assay: Antibacterial activity against Staphylococcus aureus after 18 to 24 hrs by broth microdilution method; format: functional; method in brief: as §1
[6] = test system: Escherichia coli; assay: Antibacterial activity against Escherichia coli after 18 to 24 hrs by broth microdilution method; format: functional; method in brief: as §1
[7] = test system: Mycobacterium tuberculosis; assay: Antimycobacterial activity against Mycobacterium tuberculosis H37Ra by twofold agar dilution method; format: functional
Method in brief: (§2)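 Strains grown in Middlebrook 7H11 with OADC. Suspensions at McFarland 1 turbidity were diluted 1:10, 1:100 and 1:10,000 in Middlebrook 7H9. These were inoculated onto duplicate Middlebrook 7H11 plates containing serial concentrations of compound.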

[8] = test system: Candida albicans; assay: Antifungal activity against Candida albicans after 48 hrs by NCCLS method; format: functional
Method in brief: (§3)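 NCCLS yeast broth dilution; inocula from 48 h, 35 °C Sabouraud agar cultures diluted to 10⁶ CFU/mL; compounds from 10 mg/mL DMSO stock serially diluted in RPMI-1640, added to equal volume of fungal suspension in round-bottom microplates; incubated 35 °C for 48–72 h; MIC in duplicate.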

[9] = test system: Stenotrophomonas maltophilia; assay: Antibacterial activity against Stenotrophomonas maltophilia after 18 to 24 hrs by broth microdilution method; format: functional; method in brief: as §1
[10] = test system: Enterobacter cloacae; assay: Antibacterial activity against Enterobacter cloacae after 18 to 24 hrs by broth microdilution method; format: functional; method in brief: as §1
[11] = test system: Mycobacterium tuberculosis; assay: Antimycobacterial activity against Mycobacterium tuberculosis H37Rv by twofold agar dilution method; format: functional; method in brief: as §2
[12] = test system: Staphylococcus epidermidis; assay: Antibacterial activity against Staphylococcus epidermidis after 18 to 24 hrs by broth microdilution method; format: functional; method in brief: as §1
[13] = test system: Candida tropicalis; assay: Antifungal activity against Candida tropicalis after 48 hrs by NCCLS method; format: functional; method in brief: as §3
[14] = test system: Acinetobacter baumannii; assay: Antibacterial activity against Acinetobacter baumannii after 18 to 24 hrs by broth microdilution method; format: functional; method in brief: as §1
[15] = Cytotoxicity against human MT4 cells after 96 hrs by MTT assay; format: cell-based
Method in brief: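 Exponentially growing MT-4 cells (CD4+ T-cells carrying integrated HTLV-1) seeded at 1 × 10⁵ cells/mL in RPMI-1640 with 10% FCS, penicillin and streptomycin; exposed to serial compound dilutions at 37 °C, humidified 5% CO₂; viability read by MTT after 96 h; CC50 derived.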

SMILES	MIC [1] [µg/mL]	MIC [2] [µg/mL]	MIC [3] [µg/mL]	MIC [4] [µg/mL]	MIC [5] [µg/mL]	MIC [6] [µg/mL]	MIC [7] [µg/mL]	MIC [8] [µg/mL]	MIC [9] [µg/mL]	MIC [10] [µg/mL]	MIC [11] [µg/mL]	MIC [12] [µg/mL]	MIC [13] [µg/mL]	MIC [14] [µg/mL]	CC50 at 96 h [15] [µg/mL]
C=CCn1cc(C(=O)OCC)c(=O)c2ccc3c(nnn3Cc3ccccc3)c21	> 128	> 64	> 64	> 64	> 64	> 64	> 128	> 64	> 64	> 64	64 (≈ 165 µM)	> 64	> 64	> 64	
CC[C@@H](CO)NCCN[C@@H](CC)CO [ETHAMBUTOL]	0.5 (≈ 2.45 µM)						4 (≈ 19.6 µM)				5 (≈ 24.5 µM)				
CCOC(=O)c1cn(CC2CC2)c2c(ccc3c2nnn3C)c1=O	> 128	> 64	> 64	> 64	> 64	> 64	> 128	> 64	> 64	> 64	64 (≈ 196 µM)	> 64	> 64	> 64	
CO[C@H]1/C=C/O[C@@]2(C)Oc3c(C)c(O)c4c(O)c(c(/C=N/N5CCN(C)CC5)c(O)c4c3C2=O)NC(=O)/C(C)=C\C=C\[C@H](C)[C@H](O)[C@@H](C)[C@@H](O)[C@@H](C)[C@H](OC(C)=O)[C@@H]1C [RIFAMPIN]	8 (≈ 9.72 µM)						≤ 0.06				< 0.5				
CCOC(=O)c1cn(CC)c2c(ccc3c2nnn3Cc2ccccc2)c1=O	> 128	> 64	> 64	> 64	> 64	> 64	> 128	> 64	> 64	> 64	64 (≈ 170 µM)	> 64	> 64	> 64	
C=CCn1cc(C(=O)O)c(=O)c2ccc3c(nnn3Cc3ccccc3)c21	> 128	> 64	> 64	> 64	> 64	> 64	4 (≈ 11.1 µM)	> 64	> 64	> 64	64 (≈ 178 µM)	> 64	> 64	> 64	
Cn1nnc2c3c(ccc21)c(=O)c(C(=O)O)cn3C(C)(C)C	32 (≈ 107 µM)	> 64	> 64	> 64	> 64	> 64	8 (≈ 26.6 µM)	> 64	> 64	> 64	16 (≈ 53.3 µM)	> 64	> 64	> 64	> 100
C=C(C)Cn1cc(C(=O)O)c(=O)c2ccc3c(nnn3C)c21	64 (≈ 215 µM)	> 64	> 64	> 64	> 64	> 64	32 (≈ 107 µM)	> 64	> 64	> 64	64 (≈ 215 µM)	> 64	> 64	> 64	
C=C(C)Cn1cc(C(=O)OCC)c(=O)c2ccc3c(nnn3C)c21	> 128	> 64	> 64	> 64	> 64	> 64	> 128	> 64	> 64	> 64	64 (≈ 196 µM)	> 64	> 64	> 64	
Cn1cc(C(=O)O)c(=O)c2ccc3c(nnn3Cc3ccccc3)c21	32 (≈ 95.7 µM)	> 64	> 64	> 64	> 64	> 64	4 (≈ 12 µM)	> 64	> 64	> 64	8 (≈ 23.9 µM)	> 64	> 64	> 64	> 100
CCCCn1cc(C(=O)OCC)c(=O)c2ccc3c(nnn3Cc3ccccc3)c21	> 128	> 64	> 64	> 64	> 64	> 64	32 (≈ 79.1 µM)	> 64	> 64	> 64	64 (≈ 158 µM)	> 64	> 64	> 64	
Cn1nnc2c3c(ccc21)c(=O)c(C(=O)O)cn3CC1CC1	64 (≈ 215 µM)	> 64	> 64	> 64	> 64	> 64	16 (≈ 53.6 µM)	> 64	> 64	> 64	32 (≈ 107 µM)	> 64	> 64	> 64	
Cn1cc(C(=O)O)c(=O)c2ccc3c(nnn3C)c21	5 (≈ 19.4 µM)	> 64	> 64	> 64	> 64	> 64	0.5 (≈ 1.94 µM)	> 64	> 64	> 64	0.5 (≈ 1.94 µM)	> 64	> 64	> 64	> 100
CCOC(=O)c1cn(C)c2c(ccc3c2nnn3Cc2ccccc2)c1=O	> 128	> 64	> 64	> 64	> 64	> 64	> 128	> 64	> 64	> 64	64 (≈ 177 µM)	> 64	> 64	> 64	
Cn1nnc2c3c(ccc21)c(=O)c(C(=O)O)cn3CC1CCC1	64 (≈ 205 µM)	> 64	> 64	> 64	> 64	> 64	16 (≈ 51.2 µM)	> 64	> 64	> 64	32 (≈ 102 µM)	> 64	> 64	> 64	
CCOC(=O)c1cn(C(C)(C)C)c2c(ccc3c2nnn3C)c1=O	16 (≈ 48.7 µM)	> 64	> 64	> 64	> 64	> 64	4 (≈ 12.2 µM)	> 64	> 64	> 64	32 (≈ 97.5 µM)	> 64	> 64	> 64	
CCOC(=O)c1cn(CC2CCC2)c2c(ccc3c2nnn3C)c1=O	> 128	> 64	> 64	> 64	> 64	> 64	> 128	> 64	> 64	> 64	64 (≈ 188 µM)	> 64	> 64	> 64	
CCn1cc(C(=O)O)c(=O)c2ccc3c(nnn3Cc3ccccc3)c21	64 (≈ 184 µM)	> 64	> 64	> 64	> 64	> 64	8 (≈ 23 µM)	> 64	> 64	> 64	64 (≈ 184 µM)	> 64	> 64	> 64	
CN[C@@H]1[C@H](O[C@H]2[C@H](O[C@H]3[C@H](O)[C@@H](O)[C@H](N=C(N)N)[C@@H](O)[C@@H]3N=C(N)N)O[C@@H](C)[C@]2(O)C=O)O[C@@H](CO)[C@H](O)[C@H]1O [STREPTOMYCIN]							1 (≈ 1.72 µM)				1 (≈ 1.72 µM)				
CCCCn1cc(C(=O)O)c(=O)c2ccc3c(nnn3Cc3ccccc3)c21	> 128	> 64	> 64	> 64	> 64	> 64	64 (≈ 170 µM)	> 64	> 64	> 64	64 (≈ 170 µM)	> 64	> 64	> 64	
O=C(O)c1cn(C2CC2)c2cc(N3CCNCC3)c(F)cc2c1=O [CIPROFLOXACIN]	0.125 (≈ 0.377 µM)						0.5 (≈ 1.51 µM)				0.5 (≈ 1.51 µM)				
